Laboratory results from ChEMBL document CHEMBL3994633, “Exploration of phenylpropanoic acids as agonists of the free fatty acid receptor 4 (FFA4): Identification of an orally efficacious FFA4 agonist” (Bioorg Med Chem Lett, 2017).

How the values were obtained:
[1] = molecular target: T1, Free fatty acid receptor 4 (Homo sapiens, UniProt Q5NUL3); test: Agonist activity at human FFA4 receptor expressed in human U2OS cells co-expressing Galpha16 assessed as calcium mobilization by Fluo-4 dye based FLIPR assay; format: functional, cell-based
T1 sequence (Q5NUL3 whole entry): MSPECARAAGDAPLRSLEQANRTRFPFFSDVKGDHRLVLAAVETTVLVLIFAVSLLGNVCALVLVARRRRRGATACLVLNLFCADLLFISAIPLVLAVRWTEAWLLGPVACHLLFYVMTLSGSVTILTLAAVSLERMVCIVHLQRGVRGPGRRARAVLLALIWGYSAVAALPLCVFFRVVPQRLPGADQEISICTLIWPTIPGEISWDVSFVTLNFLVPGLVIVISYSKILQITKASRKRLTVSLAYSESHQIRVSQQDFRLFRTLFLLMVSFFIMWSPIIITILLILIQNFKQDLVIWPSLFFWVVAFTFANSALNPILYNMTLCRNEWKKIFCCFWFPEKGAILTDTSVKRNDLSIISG
Procedure, shortened: (§1)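 U2OS cells transiently expressing human FFA1 or FFA4. Agonism measured from a ten-point dose-response curve with FLIPR readout, giving EC50 (nM) and efficacy (% max response). Values are means of three experiments.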

[2] = molecular target: T2, Free fatty acid receptor 1 (Homo sapiens, UniProt O14842); test: Agonist activity at human FFA1 receptor expressed in human U2OS cells co-expressing Galpha16 assessed as calcium mobilization by Fluo-4 dye based FLIPR assay; format: functional, cell-based; procedure, shortened: as §1
T2 sequence (O14842 whole entry): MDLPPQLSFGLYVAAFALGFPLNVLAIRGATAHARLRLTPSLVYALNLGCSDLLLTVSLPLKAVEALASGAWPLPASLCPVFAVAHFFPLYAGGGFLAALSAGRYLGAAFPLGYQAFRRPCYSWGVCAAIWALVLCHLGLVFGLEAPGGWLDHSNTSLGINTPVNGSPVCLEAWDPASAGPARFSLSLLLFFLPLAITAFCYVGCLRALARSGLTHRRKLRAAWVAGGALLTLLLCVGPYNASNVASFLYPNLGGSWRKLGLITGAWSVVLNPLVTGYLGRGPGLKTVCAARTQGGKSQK

[3] = molecular target: T3, Free fatty acid receptor 4 (Homo sapiens) (UniProt Q5NUL3); test: Agonist activity at human FFA4 receptor expressed in human U2OS cells co-expressing Galpha16 assessed as calcium mobilization by Fluo-4 dye based FLIPR assay relative to GSK137647A; format: functional, cell-based; procedure, shortened: as §1
T3 sequence (whole entry): T1 sequence (Q5NUL3 whole entry)

[4] = molecular target: T2, Free fatty acid receptor 1; test: Agonist activity at human FFA1 receptor expressed in human U2OS cells co-expressing Galpha16 assessed as calcium mobilization by Fluo-4 dye based FLIPR assay relative to GSK137647A; format: functional, cell-based; procedure, shortened: as §1
Homo sapiens [5] = species: Homo sapiens; test: Selectivity ratio of EC50 for human FFA1 receptor expressed in human U2OS cells co-expressing Galpha16 to EC50 for human FFA4 receptor expressed in human U2OS cells co-expressing Galpha16; format: cell-based
[6] = Clearance in C57BL/6J mouse at 3 mg/kg, iv; format: ADME, organism-based; settings: in vivo
Procedure, shortened: (§2)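 C57BL/6J mice (n = 2) dosed intravenously at 3 or 4.2 mg/kg. Clearance (mL/min/kg) and AUC (hr*ng/mL) derived from plasma concentrations.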

[7] = AUC in C57BL/6J mouse at 3 mg/kg, iv; format: ADME, organism-based; settings: in vivo; procedure, shortened: as §2
[8] = Cmax in C57BL/6J mouse at 10 mg/kg, po; format: ADME, organism-based; design: dose 10 mg/kg, route oral; settings: in vivo
Procedure, shortened: (§3)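 C57BL/6J mice (n = 2), single oral dose of 10 mg/kg given as a suspension in 0.5% HMPC: 0.1% Tween. Plasma Cmax and AUC (hr*ng/mL) measured; %F calculated against the IV leg.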

[9] = AUC in C57BL/6J mouse at 10 mg/kg, po; format: ADME, organism-based; settings: in vivo; procedure, shortened: as §3
[10] = Oral bioavailability in C57BL/6J mouse at 10 mg/kg; format: ADME, organism-based; settings: in vivo; procedure, shortened: as §3
[11] = Tmax in C57BL/6J mouse at 10 mg/kg, po; format: ADME, organism-based; settings: in vivo
[12] = Volume of distribution at steady state in C57BL/6J mouse at 3 mg/kg, iv or 10 mg/kg, po; format: ADME, organism-based; settings: in vivo, read-out: Vdss
[13] = Protein binding in human plasma; format: ADME, cell-free; settings: read-out: PPB
Homo sapiens [14] = species: Homo sapiens; test: Selectivity ratio of EC50 for human FFA4 receptor expressed in human U2OS cells co-expressing Galpha16 to EC50 for human FFA1 receptor expressed in human U2OS cells co-expressing Galpha16; format: cell-based

SMILES | EC50 [1] [nM] | EC50 ([2]; read-out: EC50) [nM] | %max [3] [%] | %max [4] [%] | also measured
Cc1cc(CCC(=O)O)ccc1OCc1ccccc1 | 750 | > 30000 | 83 |  | 
Cc1cc(C)cc(COc2ccc(CCC(=O)O)cc2C)c1 | 60 | 3780 | 66 | 97 | clearance [6]: 35 mL/min/kg; AUC [7]: 1420 ng·h/mL; Cmax [8]: 2630 ng/mL; AUC [9]: 2600 ng·h/mL; bioavailability [10]: 55%; Tmax [11]: 15 to 30 min; Vd [12]: < 2 L/kg; fraction unbound [13]: < 0.01
Cc1ccc(Br)c(COc2ccc(CCC(=O)O)cc2C)c1 | 53 | > 30000 | 118 |  | 
Cc1cc(CCC(=O)O)ccc1OCc1cccc(Cl)c1 | 362 | 10300 | 104 | 60 | 
Cc1cc(COc2ccc(CCC(=O)O)cc2C)cc(OC(C)C)c1 | 60 | > 30000 | 112 |  | clearance [6]: 43 mL/min/kg; AUC [7]: 1170 ng·h/mL; Cmax [8]: 687 ng/mL; AUC [9]: 767 ng·h/mL; bioavailability [10]: 20%; Tmax [11]: 15 to 30 min; Vd [12]: < 2 L/kg; fraction unbound [13]: < 0.01
Cc1cccc(COc2ccc(CCC(=O)O)cc2C)c1 | 275 | > 30000 | 100 |  | clearance [6]: 12 mL/min/kg; AUC [7]: 4100 ng·h/mL; Cmax [8]: 3080 ng/mL; AUC [9]: 5350 ng·h/mL; bioavailability [10]: 39%; Tmax [11]: 15 to 30 min; Vd [12]: < 2 L/kg; fraction unbound [13]: < 0.01
Cc1ccc(OC(C)C)c(COc2ccc(CCC(=O)O)cc2C)c1 | 172 | 19600 | 106 | 154 | 
Cc1ccc(Cl)c(COc2ccc(CCC(=O)O)cc2C)c1 | 188 | 18100 | 115 | 243 | clearance [6]: 18 mL/min/kg; AUC [7]: 2860 ng·h/mL; Cmax [8]: 3030 ng/mL; AUC [9]: 4400 ng·h/mL; bioavailability [10]: 46%; Tmax [11]: 15 to 30 min; Vd [12]: < 2 L/kg; fraction unbound [13]: < 0.01
Cc1cc(COc2ccc(CCC(=O)O)cc2C)cc(Oc2ccccc2)c1 | 40 | 1630 | 97 | 85 | 
Cc1cc(CCC(=O)O)ccc1OCc1cccc(Oc2ccccc2)c1 | 556 | 3840 | 95 | 90 | 
Cc1cc(CCC(=O)O)ccc1OCc1cc(C(F)(F)F)ccc1O | 10000 |  | 78 |  | 
O=C(O)CCc1ccc(OCc2cccc(Oc3ccccc3)c2)cc1 | 968 |  | 85 | 106 | Ratio EC50 (Homo sapiens [14]): 17

Continued, in another order:

EC50 [1] [nM] | EC50 ([2]; read-out: EC50) [nM] | %max [3] [%] | %max [4] [%] | SMILES | also measured
972 | 11600 | 130 | 80 | Cc1cc(CCC(=O)O)ccc1OCc1ccccc1Cl | 
11400 | 13100 |  | 109 | CC(CC(=O)O)c1ccc(OCc2ccccc2SC(F)(F)F)cc1 (centres undefined) | 
271 | > 30000 | 118 |  | Cc1cc(CCC(=O)O)ccc1OCc1ccccc1OC(C)C | 
236 | > 30000 | 116 |  | Cc1cc(CCC(=O)O)ccc1OCc1ccccc1Br | 
681 | 1420 | 105 | 74 to 77 | O=C(O)CCc1ccc(OCc2ccccc2SC(F)(F)F)cc1 | Ratio EC50 (Homo sapiens [5]): 2
2290 | > 30000 | 105 |  | O=C(O)CCc1ccc(OCc2ccccc2SC(F)(F)F)c2ccccc12 | 
304 | > 30000 | 77 |  | Cc1c(CCC(=O)O)ccc(OCc2ccccc2SC(F)(F)F)c1C | 
1990 | > 30000 | 110 |  | COc1cc(CCC(=O)O)ccc1OCc1ccccc1SC(F)(F)F | 
108 | > 10000 | 80 |  | O=C(O)CCc1ccc(OCc2ccccc2SC(F)(F)F)c(Cl)c1 | EC50 ([2]; read-out: pEC50 (converted)): > 31600 nM
5910 | > 30000 | 53 |  | O=C(O)CCc1ccc(OCc2ccccc2SC(F)(F)F)c(CO)c1 | 
201 | 8510 | 108 | 81 | Cc1cc(CCC(=O)O)ccc1OCc1ccccc1SC(F)(F)F | 
9980 | > 30000 | 85 |  | O=C(O)COc1ccc(OCc2ccccc2SC(F)(F)F)cc1 | 
> 30000 |  |  |  | O=C(O)CC(O)c1ccc(OCc2ccccc2SC(F)(F)F)cc1 (centres undefined) | 
722 | 1540 | 90 | 108 | Cc1cc(OCc2ccccc2SC(F)(F)F)ccc1CCC(=O)O | 
660 | 21800 | 102 | 115 | Cc1cc(CCC(=O)O)cc(C)c1OCc1ccccc1SC(F)(F)F | 
898 | > 30000 | 117 |  | Cc1cc(CCC(=O)O)ccc1OCc1cccc(C(F)(F)F)c1 | 
531 | 8600 | 103 | 95 | Cc1cc(CCC(=O)O)ccc1OCc1ccccc1C(F)(F)F | 
9660 | > 30000 | 161 |  | CC(C)Cc1cc(CCC(=O)O)ccc1OCc1ccccc1SC(F)(F)F | 
